Data: ChEMBL document CHEMBL1933006, “Mechanistic analysis of muraymycin analogues: a guide to the design of MraY inhibitors” (J Med Chem, 2011)
Values after ≈ are worked out from the molar mass of the structure shown.

What was measured:
Format in all cases: functional
Staphylococcus aureus [1] = assay: Antibacterial activity against methicillin-sensitive […] Staphylococcus aureus ATCC 29213 after 20 hrs by broth microdilution method; settings: ATCC 29213, 20 h
In short: (§1)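 NCCLS broth microdilution in cation-adjusted Mueller–Hinton broth. Serial 2-fold compound dilutions were inoculated with 5 × 10⁴ CFU per 0.1 mL and incubated at 35 °C for 20 h before scoring the MIC.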

Enterococcus faecium [2] = assay: Antibacterial activity against vancomycin-resistant Enterococcus faecium SR7917 after 20 hrs by broth microdilution method; settings: SR7917, 20 h; in short: as §1
Staphylococcus aureus [3] = assay: Antibacterial activity against methicillin-resistant Staphylococcus aureus isolate SR3637 after 20 hrs by broth microdilution method; settings: isolate SR3637, 20 h; in short: as §1
Enterococcus faecalis [4] = assay: Antibacterial activity against Enterococcus faecalis ATCC 29212 after 20 hrs by broth microdilution method; settings: ATCC 29212, 20 h; in short: as §1
Enterococcus faecalis [5] = assay: Antibacterial activity against vancomycin-resistant Enterococcus faecalis SR7914 after 20 hrs by broth microdilution method; settings: SR7914, 20 h; in short: as §1
Enterococcus faecium [6] = assay: Antibacterial activity against Enterococcus faecium ATCC 19434 after 20 hrs by broth microdilution method; settings: ATCC 19434, 20 h; in short: as §1

SMILES | MIC (Staphylococcus aureus [1]) | MIC (Enterococcus faecium [2]) | MIC (Staphylococcus aureus [3]) | MIC (Enterococcus faecalis [4]) | MIC (Enterococcus faecalis [5]) | MIC (Enterococcus faecium [6])
CCCCCCCCCCCCCCC[C@@H](NC(=O)[C@H](CCCN)NC(=O)N[C@H](C(=O)O)C(C)C)C(=O)NCCCN[C@H](C(=O)O)[C@H](O[C@@H]1O[C@H](CN)[C@@H](O)[C@H]1O)[C@H]1O[C@@H](n2ccc(=O)[nH]c2=O)[C@H](O)[C@@H]1O | 4 µg/mL (≈ 3.88 µM) | 8 µg/mL (≈ 7.77 µM) | 8 µg/mL (≈ 7.77 µM) | 8 µg/mL (≈ 7.77 µM) | 8 µg/mL (≈ 7.77 µM) | –
CCCCCCCCCCCCCCC[C@@H](NC(=O)[C@@H](NC(=O)N[C@H](C(=O)O)C(C)C)[C@H]1CCNC(=N)N1)C(=O)NCCCN[C@H](C(=O)O)[C@H](O[C@@H]1O[C@H](CN)[C@@H](O)[C@H]1O)[C@H]1O[C@@H](n2ccc(=O)[nH]c2=O)[C@H](O)[C@@H]1O | 4 µg/mL (≈ 3.74 µM) | 4 µg/mL (≈ 3.74 µM) | 2 µg/mL (≈ 1.87 µM) | 2 µg/mL (≈ 1.87 µM) | 4 µg/mL (≈ 3.74 µM) | –
CCCCCCCCCCCCCCC[C@H](NC(=O)[C@@H](N)CCCSC)C(=O)NCCCN[C@H](C(=O)O)[C@H](O[C@@H]1O[C@H](CN)[C@@H](O)[C@H]1O)[C@H]1O[C@@H](n2ccc(=O)[nH]c2=O)[C@H](O)[C@@H]1O | 8 µg/mL (≈ 8.71 µM) | 8 µg/mL (≈ 8.71 µM) | 8 µg/mL (≈ 8.71 µM) | 4 µg/mL (≈ 4.36 µM) | 4 µg/mL (≈ 4.36 µM) | –
CCCCCCCCCCCCCCC[C@H](NC(=O)[C@H](CCCN)NC(=O)N[C@H](C(=O)O)C(C)C)C(=O)NCCCN[C@H](C(=O)O)[C@H](O[C@@H]1O[C@H](CN)[C@@H](O)[C@H]1O)[C@H]1O[C@@H](n2ccc(=O)[nH]c2=O)[C@H](O)[C@@H]1O | 4 µg/mL (≈ 3.88 µM) | 4 µg/mL (≈ 3.88 µM) | 2 µg/mL (≈ 1.94 µM) | 8 µg/mL (≈ 7.77 µM) | 8 µg/mL (≈ 7.77 µM) | –
CCCCCCCCCCCCCCC[C@H](NC(=O)[C@@H](N)CCCNC(=N)N)C(=O)NCCCN[C@H](C(=O)O)[C@H](O[C@@H]1O[C@H](CN)[C@@H](O)[C@H]1O)[C@H]1O[C@@H](n2ccc(=O)[nH]c2=O)[C@H](O)[C@@H]1O | 4 µg/mL (≈ 4.31 µM) | 4 µg/mL (≈ 4.31 µM) | 4 µg/mL (≈ 4.31 µM) | 4 µg/mL (≈ 4.31 µM) | 4 µg/mL (≈ 4.31 µM) | –
CCCCOc1ccc(-c2ccc(CC[C@@H](NC(=O)[C@@H](NC(=O)N[C@H](C(=O)O)C(C)C)[C@@H]3CCNC(=N)N3)C(=O)NCCCN[C@H](C(=O)O)[C@H](O[C@@H]3O[C@H](CN)[C@@H](O)[C@H]3O)[C@H]3O[C@@H](n4ccc(=O)[nH]c4=O)[C@H](O)[C@@H]3O)cc2)cc1 | 64 µg/mL (≈ 57.5 µM) | 8 µg/mL (≈ 7.19 µM) | 64 µg/mL (≈ 57.5 µM) | 32 µg/mL (≈ 28.8 µM) | 64 µg/mL (≈ 57.5 µM) | 4 µg/mL (≈ 3.6 µM)
CCCCCCCCCCCCCCC[C@@H](NC(=O)[C@H](CCCNC(=N)N)NC(=O)N[C@H](C(=O)O)C(C)C)C(=O)NCCCN[C@H](C(=O)O)[C@H](O[C@@H]1O[C@H](CN)[C@@H](O)[C@H]1O)[C@H]1O[C@@H](n2ccc(=O)[nH]c2=O)[C@H](O)[C@@H]1O | 4 µg/mL (≈ 3.73 µM) | 2 µg/mL (≈ 1.87 µM) | 4 µg/mL (≈ 3.73 µM) | 4 µg/mL (≈ 3.73 µM) | 4 µg/mL (≈ 3.73 µM) | –
CCCCCCCCCCCCCCC[C@H](NC(=O)[C@@H](NC(=O)OCc1ccccc1)[C@@H]1CCNC(=N)N1)C(=O)NCCCN[C@H](C(=O)O)[C@H](O[C@@H]1O[C@H](CN)[C@@H](O)[C@H]1O)[C@H]1O[C@@H](n2ccc(=O)[nH]c2=O)[C@H](O)[C@@H]1O | 8 µg/mL (≈ 7.54 µM) | 8 µg/mL (≈ 7.54 µM) | 8 µg/mL (≈ 7.54 µM) | 4 µg/mL (≈ 3.77 µM) | 4 µg/mL (≈ 3.77 µM) | –
CCCCCCCCCCCCCCC[C@@H](NC(=O)[C@@H](NC(=O)OCc1ccccc1)[C@@H]1CCNC(=N)N1)C(=O)NCCCN[C@H](C(=O)O)[C@H](O[C@@H]1O[C@H](CN)[C@@H](O)[C@H]1O)[C@H]1O[C@@H](n2ccc(=O)[nH]c2=O)[C@H](O)[C@@H]1O | 8 µg/mL (≈ 7.54 µM) | 4 µg/mL (≈ 3.77 µM) | 8 µg/mL (≈ 7.54 µM) | 4 µg/mL (≈ 3.77 µM) | 4 µg/mL (≈ 3.77 µM) | –
